From PubChem
T cruzi inh = blocks replication of Trypanosoma cruzi | AID 1885 | T. cruzi beta-gal in NIH3T3, luminescence, 90 h | inhibition, % (test concentration not listed) | 300,000 tested, 1.4% active;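 active = mean inhibition across valid replicates above about 55%, limit read from the data; inconclusive = mean below that limit but half or more replicates reach it; inactive = mean below it, under half of replicates reach it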;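 also: signal also drops with host cell toxicity which is not excluded here; higher percent means less beta-gal luminescence so fewer parasites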
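Read-out: Parasite load inhibition, % | Test system: Mouse NIH/3T3 fibroblasts infected with β-gal-expressing T. cruzi Tulahuen C4 | Amount: 5,000 cells/well | Medium: DMEM, 2% fetal bovine serum | Signal: GalScreen β-gal luminescence, detergent lysis, 60 min | Timing: 3 h attach, ≥90 h co-culture | Also added: Tulahuen C4 trypomastigotes, 5000/well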
HSF1 inhib = HSF1 inhibition. NIH3T3-HGL HSE-luciferase, MG132-induced, luminescence 8 h; active compounds read low. activity change, negative = inhibition, % at 7.5 µM (by protocol). 300,000 tested, 0.77% active. AID 2098;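 active = more than half of replicate wells show activity change below -50%, luminescence cut by over half; inconclusive = some wells, but at most half, below -50%; inactive = no replicate well below -50%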;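 also: luciferase reports HSF-1 transcriptional activity via heat shock element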
Hsp70 activator = transcriptional activators of Hsp70; HeLa Hsp70 promoter luciferase reporter, luminescence; scaled: vehicle 0, proteasome-inhibitor control 100%; activation, % at 10 µM; 200,000 tested, 0.04% active;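 active = activation above the mean across all tested compounds plus 3 SD, cutoff set per campaign, cut at about 5.5% in these data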
Lmaj promast = inhibitors of Leishmania major promastigote growth. Leishmania major promastigotes, resazurin fluorescence viability. inhibition, % at 10 µM. 200,000 tested, 9% active; in the data active = inhibition above about 50%;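 also: promastigotes grown with compound for 44 hours at 28 °C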
HSF-1 act = increases HSF-1 driven luciferase reporter signal. NIH3T3-HGL HSF-1 luciferase reporter, MG132, 8 h; 100% = twice DMSO control signal. activation, % at 9 µM. 300,000 tested, 1.7% active. AID 504408;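 active = mean replicate activation of at least 50% with a set share of replicates each reaching 50%; inconclusive = only one of those two conditions met; inactive = mean below 50% and too few replicates reaching it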
Each line names hits and unclear results; the compound was inactive in the other large screens. The full list was thinned out, with hits kept by preference.

COc1cc(OC)c(N(C)C(=O)c2cn(C)c(=O)c3cc(OC)c(OC)cc23)cc1Cl	none (no result: Hsp70 activator, Lmaj promast)
CN(C(=O)c1nn(C)c2c1CSc1ccccc1-2)c1ccccc1Cl	none (no result: Hsp70 activator, Lmaj promast)
C=CCSc1nc2ccccc2n1C(=O)/C=C/c1cc(OC)c(OC)c(OC)c1	HSF1 inhib -63.8, Hsp70 activator 9.7
CCN(C(=S)NC(=O)CCc1ccccc1)c1ccccc1	none
CCCOc1ccc(OCCSc2nnc(N)s2)cc1	HSF-1 act 125
Nc1ccnc(Oc2ccc(F)cc2)c1	none
O=C(O)c1cc(/C=N\O)ccc1OCc1ccccc1	none
COc1ccc(N2CCN(S(=O)(=O)c3c(C(=O)N4CCOCC4)c(C)n(C)c3C)CC2)cc1	none (no result: Hsp70 activator, Lmaj promast)
CCn1c(SCc2ccccc2)nnc1C1CCN(S(=O)(=O)c2ccc(OC)cc2)CC1	Lmaj promast 90.6
CS(=O)(=O)c1ccccc1COC(=O)Nc1ccc(Cl)cc1	none
O=C(Nc1nc(-c2ccccn2)cs1)c1cccc(-n2cnnn2)c1	T cruzi inh 62.8 (no result: Hsp70 activator, Lmaj promast)
Cc1ccccc1-c1nnc(SCc2ccccc2)o1	HSF-1 act 64
CCOc1ccc(N2C(=O)CC(NNc3nc4ccccc4s3)C2=O)cc1 (stereo not given)	none (no result: Hsp70 activator, Lmaj promast)
O=C(c1cc(-c2cccc(Cl)c2)nc2ccccc12)N1CCN(c2ccccn2)CC1	none (no result: Hsp70 activator, Lmaj promast)
Cc1ccc(Nc2c(-c3ccccn3)nc3cc(C)ccn23)cc1	T cruzi inh 76, Lmaj promast 101
CC(C)CC(=O)N1CCC(N(CCc2ccccc2)Cc2ccccc2)CC1	none (no result: Hsp70 activator, Lmaj promast)
CCCCC(CC)C(=O)N1CCN(C(=O)c2ccco2)CC1 (stereo not given)	none
O=C(Cc1ccccc1F)Nc1nc(-c2cccnc2)cs1	Lmaj promast 52
CC(C)Oc1ccccc1/C=N/NC(=O)C1CC1	none (no result: Hsp70 activator, Lmaj promast)
CCN1CCN(C(=S)c2ccc(-c3ccccc3)cc2)CC1	Lmaj promast 80.0
O=c1c2ccccc2[nH]c(=S)n1CCCN1CCN(C2CCCCC2)CC1	Lmaj promast 98 (no result: T cruzi inh, HSF1 inhib, HSF-1 act)
COc1ccc(OC(=O)c2cccc([N+](=O)[O-])c2)c(C(=O)/C=C/c2cccs2)c1	Lmaj promast 72.7
Cc1ccc(NC(=O)CN2C(=O)S/C(=C\C(=O)Nc3ccc(Cl)cc3)C2=O)cc1	Lmaj promast 63
O=C1c2cccc3cc([N+](=O)[O-])cc(c23)C(=O)N1c1ccccc1O	T cruzi inh 58, Lmaj promast 98
CCCn1c(CNS(=O)(=O)c2ccc(C)cc2)nc2ccccc21	none
N#C/C(=C\c1c(N2CCCCC2)nc2ccccn2c1=O)C(=O)NCc1ccco1	Lmaj promast 83
CCOc1ccc(CN2CCN(Cc3[nH]c4ccc(OC)cc4c3C)CC2CCO)cc1 (stereo not given)	T cruzi inh 72, Lmaj promast 57
CCCN1CCN(C(=O)c2cc(COc3ccc4ncccc4c3)on2)CC1	HSF1 inhib -57.0
CSc1ccc(/C=C(\C#N)C(=O)NC2CCCCC2C)cc1 (stereo not given)	Lmaj promast 55
COc1ccc(NC(=O)CSc2ccc3c4c(cccc24)C(=O)c2ccccc2-3)cc1	HSF-1 act 59
O=C(Nc1nccs1)c1ccc(-c2ccc([N+](=O)[O-])cc2)o1	none
Cc1nc(-c2ccc(Cl)cc2)sc1C1(C)CC(c2ccc(Cl)cc2)=NO1 (stereo not given)	HSF1 inhib -63 (no result: Hsp70 activator, Lmaj promast)
CC(O)(CS(=O)(=O)Cc1ccc(Cl)cc1)C(=O)Nc1cccc(C(F)(F)F)c1 (stereo not given)	none
CC(=O)N1CCN(C(=S)c2ccc(N(C)C)cc2)CC1	none
Cc1ccc(NC(=O)COC(=O)[C@H](C)NC(=O)c2ccccc2)cc1S(=O)(=O)N1CCOCC1	none (no result: Hsp70 activator, Lmaj promast)
CC(C)OCC1CC(CC(=O)Nc2ccc([N+](=O)[O-])cc2)C(=O)O1 (stereo not given)	none
O=C(CN1CCC(c2nc3ccccc3s2)CC1)N1CCCCC1	none
CC(C)COc1ccc(Cc2cnc(N)nc2N)cc1	Lmaj promast 71.8
COC(=O)c1ccccc1NC1=C/C(=N\S(=O)(=O)c2ccc(C(=O)O)cc2)c2ccccc2C1=O	none (no result: Hsp70 activator, Lmaj promast)
COc1cc2c(cc1OC)C(c1cc(Br)ccc1F)N(C(=O)CCl)CC2 (stereo not given)	T cruzi inh 65, HSF1 inhib -97 (no result: Hsp70 activator, Lmaj promast)
CN(C)CCCN(Cc1ccccc1)C(=S)Nc1cccc(C(F)(F)F)c1	Lmaj promast 60
CC(C)c1ccc(C2C3=C(COC3=O)Nc3cc4c(cc32)OCO4)cc1 (stereo not given)	none
O=C(O)c1ccc(CN2C(=O)c3ccc(Oc4ccc([N+](=O)[O-])cc4)cc3C2=O)cc1	none (no result: Hsp70 activator, Lmaj promast)
CC1CCCN(CCC(=O)Nc2ccc(Br)cc2)C1 (stereo not given)	Lmaj promast 53.0
